A short description of series [1]: melting temperature; fluorescence melt of hairpins on a sequencing array, two-state fit, raised by 9.35 °C to match UV melts. The settings on record: sodium 0.088 M. Summed up: (§1)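 In 50 mM Na-HEPES pH 8.0 containing 25 mM NaCl, hairpins from the library on a sequenced MiSeq flow cell were imaged for Cy3 fluorescence at 2.5 °C steps up to 60 °C, with Cy3 and quencher oligos annealed. After normalisation to pre-quench Cy3 and to control constructs, two-state fits with bootstrapping gave melting temperature and folding enthalpy. Four replicates were combined by inverse-variance weighting, and fitted temperatures were shifted up by 9.35 °C to match UV melts.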

A short description of series [2]: folding enthalpy; higher = less favourable; fluorescence melt of hairpins on a sequencing array, two-state fit. The settings on record: sodium 0.088 M. Summed up: as §1

On to GCCACCGAAAGGTGCGGC ((((((....)))..))), for which the Tm in series [1] was 60.8 °C. Further, the folding enthalpy in series [2] is -13.1 kcal/mol.
The matching figures for GCCACCGAAAGGTGTGGC ((((((....)))..))): 58.2 °C and -17.5 kcal/mol.
With GCCACCGAAAGGTTAGGC ((((((....)))..))), in series [1], the Tm was found to be 51.1 °C. Further, the folding enthalpy in series [2] is -25.5 kcal/mol.
The matching figures for GCCACCGAAAGGTTTGGC ((((((....)))..))): 48.7 °C and -26.6 kcal/mol.
The matching figures for GCCACCGGAAACGGCAGC ((..(((....)))..)): 31 °C and -15.6 kcal/mol.
The matching figures for GCCACCGGAAACGGTAGC ((.((((....)))).)): 48.1 °C and -21.2 kcal/mol.
Take GCCACGCCGAAAGGCGGC (((..(((....)))))): the Tm in series [1] was found to be 48.3 °C. In series [2], the folding enthalpy was -7.28 kcal/mol.
On to GCCACGCGAAAGCATGGC ((((.((....)).)))), for which the Tm in series [1] came out at 66.8 °C. Also, in series [2], the folding enthalpy was -32.9 kcal/mol.
For GCCACGCGAAAGCCGGGC (((..((....))..))), in that order: 58 °C and -24.1 kcal/mol.
Consider GCCACGCGAAAGCCTCGC ((.(.((....)).).)), for which, in series [1], the Tm was found to be 27 °C. The folding enthalpy in series [2] is -7.67 kcal/mol.
Take GCCACGCGAAAGCGCAGC ((..(((....)))..)): the Tm in series [1] was 43.6 °C. Moreover, the folding enthalpy in series [2] is -10.6 kcal/mol.
The matching figures for GCCACGCGAAAGCGGTGC ((..(((....)))..)): 50.1 °C and -13.3 kcal/mol.
For GCCACGCGAAAGCTCGGC (((..((....))..))), in that order: 51.2 °C and -22 kcal/mol.
As to GCCACGCGAAAGCTGGGC (((..((....))..))), the Tm in series [1] was 60 °C. Moreover, the folding enthalpy in series [2] is -27 kcal/mol.
GCCACGCGAAAGCTTCGC ((.(.((....)).).)): the Tm in series [1] is 33.6 °C. For the same sequence, the folding enthalpy in series [2] is -7.03 kcal/mol.
On to GCCACGGGAAACCGCGAC (.(.(((....))).).), for which, in series [1], the Tm came to 29.1 °C. For the same sequence, the folding enthalpy in series [2] was -12.1 kcal/mol.
The matching figures for GCCACGGGAAACCGTGAC (.(((((....))))).): 51.1 °C and -16.5 kcal/mol.
The matching figures for GCCACGGGAAACTGTGGC (((((.(....).))))): 63.2 °C and -43.2 kcal/mol.
For the sequence GCCACTGCGAAAGCAGGC (((..(((....)))))), the Tm in series [1] is 46 °C. In series [2], the folding enthalpy was -8.9 kcal/mol.
Consider GCCACTGGAAACAGCGAC (.(.(((....))).).), for which the Tm in series [1] stood at 26 °C. Further, in series [2], the folding enthalpy was -13.9 kcal/mol.
For GCCAGACGAAAGTCAGGC (((.(((....))).))), in that order: 64.8 °C and -32.6 kcal/mol.
Consider GCCAGCCCGAAAGGGGGC (((..(((....)))))), for which, in series [1], the Tm came out at 55.3 °C. For the same sequence, in series [2], the folding enthalpy is -14.7 kcal/mol.
On to GCCAGCCGAAAGGCCGGC (((.(((....))).))), for which the Tm in series [1] was determined as 68.4 °C. Further, the folding enthalpy in series [2] was -27.4 kcal/mol.
For the sequence GCCAGCGAAAGCTAGGC ((((((....))).))), the Tm in series [1] came to 66 °C. Moreover, in series [2], the folding enthalpy is -25.9 kcal/mol.
Take GCCAGCGAAAGCTCAGGC ((((((....)))..))): the Tm in series [1] came out at 49.9 °C. The folding enthalpy in series [2] was -30.4 kcal/mol.
Regarding GCCAGCGAAAGCTGCGGC ((((((....)))..))), in series [1], the Tm worked out at 61.4 °C. The folding enthalpy in series [2] is -13 kcal/mol.
Take GCCAGCGAAAGCTGTGGC ((((((....)))..))): the Tm in series [1] is 56.6 °C. Also, the folding enthalpy in series [2] is -15.1 kcal/mol.
Consider GCCAGGACGAAAGTCGGC (((..(((....)))))), for which the Tm in series [1] came to 52.6 °C. Also, the folding enthalpy in series [2] is -27.3 kcal/mol.
The matching figures for GCCAGGCGAAAGCAGGGC (((..((....))..))): 64 °C and -32.1 kcal/mol.
GCCAGGCGAAAGCCCAGC ((..(((....)))..)): the Tm in series [1] came out at 40.2 °C. Also, the folding enthalpy in series [2] was -13.5 kcal/mol.
As to GCCAGGCGAAAGCTGGGC (((..((....))..))), the Tm in series [1] came to 62.9 °C. Further, the folding enthalpy in series [2] was -27.1 kcal/mol.
For GCCAGGGAAACCTGGC ((((((....)))))), in that order: 69.2 °C and -37.4 kcal/mol.
As to GCCAGGGGAAACCCCAGC ((..(((....)))..)), the Tm in series [1] came out at 38.3 °C. Further, in series [2], the folding enthalpy is -21.5 kcal/mol.
For GCCAGTACGAAAGTAGGC (((..(((....)))))), in that order: 43.4 °C and -23.8 kcal/mol.
The matching figures for GCCAGTCGAAAGACCGGC (((.(((....))).))): 55.3 °C and -36.4 kcal/mol.
The matching figures for GCCATAGCGAAAGCTGGC (((..(((....)))))): 56.5 °C and -25.5 kcal/mol.
Take GCCATAGGAAACTACGGC (((.(((....))).))): the Tm in series [1] worked out at 40.6 °C. Further, the folding enthalpy in series [2] was -29.9 kcal/mol.
For GCCATAGGAAACTATGAC (.(((((....))))).), in series [1], the Tm stood at 34.1 °C. The folding enthalpy in series [2] was -18.2 kcal/mol.
For the sequence GCCATCGAAAGATCGGC ((((((....))).))), the Tm in series [1] was 48.2 °C. Moreover, in series [2], the folding enthalpy is -24.7 kcal/mol.
On to GCCATCGAAAGATGTGGC ((((((....)))..))), for which the Tm in series [1] came out at 46.6 °C. Moreover, the folding enthalpy in series [2] is -23.4 kcal/mol.
As to GCCATCGGAAACAATGGC (((((.(....).))))), the Tm in series [1] turned out to be 44.7 °C. In addition, the folding enthalpy in series [2] was -29.6 kcal/mol.
The matching figures for GCCATCGGAAACGATAGC ((.((((....)))).)): 45 °C and -21.6 kcal/mol.
With GCCATCGGAAACGGTGGC ((((.((....)).)))), the Tm in series [1] was determined as 59.3 °C. The folding enthalpy in series [2] was -46.7 kcal/mol.
For GCCATGCGAAAGCAATGC ((..(((....)))..)), in that order: 41.3 °C and -12.6 kcal/mol.
The matching figures for GCCATGCGAAAGCACCGC ((..(((....)))..)): 24.1 °C and -8.84 kcal/mol.
On to GCCATGCGAAAGCACTGC ((..(((....)))..)), for which the Tm in series [1] is 31.8 °C. The folding enthalpy in series [2] is -10.4 kcal/mol.
For GCCATGCGAAAGCAGCGC ((..(((....)))..)), in that order: 47 °C and -17.2 kcal/mol.
The matching figures for GCCATGCGAAAGCAGTGC ((..(((....)))..)): 39.7 °C and -15.2 kcal/mol.
For the sequence GCCATGCGAAAGCATCGC ((.((((....)))).)), in series [1], the Tm was 49.5 °C. Further, the folding enthalpy in series [2] is -18.1 kcal/mol.
As to GCCATGCGAAAGCTTAGC ((.(.((....)).).)), the Tm in series [1] was found to be 28 °C. For the same sequence, in series [2], the folding enthalpy was -13.1 kcal/mol.
The matching figures for GCCATGGAAACATGGC ((((((....)))))): 67.7 °C and -34 kcal/mol.
The matching figures for GCCATGGGAAACTGTGGC ((((..(....)..)))): 47.1 °C and -28.2 kcal/mol.
Regarding GCCATTGAAAAATGGC ((((((....)))))), the Tm in series [1] was 58.4 °C. Further, the folding enthalpy in series [2] is -39.8 kcal/mol.
The matching figures for GCCATTGGAAACAACGGC (((.(((....))).))): 43 °C and -33.1 kcal/mol.
The matching figures for GCCATTGGAAACAATGGC (((((((....))))))): 67.5 °C and -43.9 kcal/mol.
For GCCCAACGAAAGTTCGGC (((.(((....))).))), in that order: 45.5 °C and -29.9 kcal/mol.
On to GCCCAAGAAATTGGGC ((((((....)))))), for which the Tm in series [1] was 63.1 °C. In addition, in series [2], the folding enthalpy is -33.3 kcal/mol.
The matching figures for GCCCAAGGAAACTTAGGC (((.(((....))).))): 35.4 °C and -21.9 kcal/mol.
Regarding GCCCACCGAAAGGTAGGC (((.(((....))).))), in series [1], the Tm worked out at 55.5 °C. Moreover, the folding enthalpy in series [2] is -38 kcal/mol.
With GCCCACCGAAAGGTGGC (((.(((....)))))), the Tm in series [1] is 62.3 °C. The folding enthalpy in series [2] was -9.61 kcal/mol.
For GCCCACGAAAGTGACGGC ((((((....)))..))), the Tm in series [1] came out at 49.6 °C. In series [2], the folding enthalpy was -19.9 kcal/mol.
In the case of GCCCACGAAAGTGTCGGC ((((((....)))..))), the Tm in series [1] amounted to 48.4 °C. For the same sequence, the folding enthalpy in series [2] was -19.6 kcal/mol.
For GCCCACGGAAACGTGGAC (.(((((....))))).), in that order: 50.6 °C and -14.1 kcal/mol.
The matching figures for GCCCAGCGAAAGCCGTGC ((.(.((....)).).)): 27.1 °C and -7.02 kcal/mol.
In the case of GCCCAGCGAAAGCGCGGC (((..((....))..))), the Tm in series [1] worked out at 61.9 °C. Besides, the folding enthalpy in series [2] is -22.1 kcal/mol.
With GCCCAGCGAAAGCGTGGC (((..((....))..))), the Tm in series [1] stood at 62.4 °C. Also, the folding enthalpy in series [2] is -23 kcal/mol.
For GCCCAGCGAAAGCTCAGC ((..(((....)))..)), in that order: 32.6 °C and -8.74 kcal/mol.
Consider GCCCAGCGAAAGCTCGGC (((.(((....))).))), for which the Tm in series [1] was 51.3 °C. In addition, in series [2], the folding enthalpy was -40.4 kcal/mol.
On to GCCCAGCGAAAGCTCTGC ((..(((....)))..)), for which, in series [1], the Tm came out at 26.9 °C. For the same sequence, the folding enthalpy in series [2] is -6.7 kcal/mol.
Regarding GCCCAGCGAAAGCTTTGC ((..(((....)))..)), in series [1], the Tm worked out at 37.6 °C. Also, the folding enthalpy in series [2] was -7.49 kcal/mol.
As for GCCCATCGAAAGATGGC (((.(((....)))))), the Tm in series [1] turned out to be 56.1 °C. In addition, the folding enthalpy in series [2] was -14 kcal/mol.
With GCCCATGGAAACGTGGGC (((((.(....).))))), the Tm in series [1] is 59 °C. The folding enthalpy in series [2] is -38.2 kcal/mol.
The matching figures for GCCCCACGAAAGTGCGGC (((.(((....))).))): 54.3 °C and -29.6 kcal/mol.

These data come from the array DNA melting data of Ke et al. (doi:10.1101/2024.01.08.574731).
